# From ChEMBL document CHEMBL5058577, “EUbOPEN Chemogenomics Library 2 (Multiplex)” (2022)
# Tested on: HEK-293T
# Assay: Multiplex assay against HEK293T
# Type: toxicity, cell-based
# Conditions: human
# How it was run: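 Tubulin, mitochondrial-mass and membrane-permeability phenotypes are per cents of healthy-nucleus cells. Cells were gated by CellPathfinder machine learning into Hoechst high-intensity objects or normal cells, normal cells into healthy, pyknosed or fragmented nuclei, and pyknosed cells into mitotic or apoptotic. Before that, live cells stained at seeding with Hoechst33342, BioTracker Green Microtubule Cytoskeleton Dye, MitoTracker Red and Annexin V Alexa Fluor 680 were imaged on a CQ1 microscope at 37°C and 5% CO2 after compound addition.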
# [1] = 12 h, 1 µM, compound concentration 1 uM, replicate 1
# [2] = 12 h, 1 µM, compound concentration 1 uM, replicate 2
# [3] = 12 h, 10 µM, compound concentration 10 uM, replicate 1
# [4] = 12 h, 10 µM, compound concentration 10 uM, replicate 2
# [5] = 24 h, 1 µM, compound concentration 1 uM, replicate 1
# [6] = 24 h, 1 µM, compound concentration 1 uM, replicate 2
# [7] = 24 h, 10 µM, compound concentration 10 uM, replicate 1
# [8] = 24 h, 10 µM, compound concentration 10 uM, replicate 2
# [9] = 48 h, 1 µM, compound concentration 1 uM, replicate 1
# [10] = 48 h, 1 µM, compound concentration 1 uM, replicate 2
# [11] = 48 h, 10 µM, compound concentration 10 uM, replicate 1
# [12] = 48 h, 10 µM, compound concentration 10 uM, replicate 2
smiles,measurement,setting,value
CCCCC(=O)N(Cc1ccc(-c2ccccc2-c2nnn[nH]2)cc1)[C@H](C(=O)O)C(C)C,Population Apoptotic (%),[1],44%
same,Population Fragmented Nuclei (%),[1],7%
same,Population Healthy Nuclei (%),[1],80%
same,Population Hoechst High Intensity Objects (%),[1],9%
same,Population Membrane Permeable-Phenotype (%),[1],0%
same,Population Mitochondria Different-Phenotype (%),[1],36%
same,Population Mitotic Cells (%),[1],55%
same,Population Normal (%),[1],90%
same,Population Pyknosed Nuclei (%),[1],12%
same,Population Tubulin-Different-Phenotype (%),[1],16%
same,Total Cell Count,[1],469
same,Population Apoptotic (%),[2],40%
same,Population Fragmented Nuclei (%),[2],6%
same,Population Healthy Nuclei (%),[2],74%
same,Population Hoechst High Intensity Objects (%),[2],11%
same,Population Mitochondria Different-Phenotype (%),[2],49%
same,Population Mitotic Cells (%),[2],59%
same,Population Normal (%),[2],88%
same,Population Pyknosed Nuclei (%),[2],18%
same,Population Tubulin-Different-Phenotype (%),[2],21%
same,Total Cell Count,[2],290
same,Population Apoptotic (%),[3],21%
same,Population Fragmented Nuclei (%),[3],7%
same,Population Healthy Nuclei (%),[3],83%
same,Population Hoechst High Intensity Objects (%),[3],5%
same,Population Membrane Permeable-Phenotype (%),[3],0%
same,Population Mitochondria Different-Phenotype (%),[3],30%
same,Population Mitotic Cells (%),[3],78%
same,Population Normal (%),[3],94%
same,Population Pyknosed Nuclei (%),[3],8%
same,Population Tubulin-Different-Phenotype (%),[3],19%
same,Total Cell Count,[3],507
same,Population Apoptotic (%),[4],51%
same,Population Fragmented Nuclei (%),[4],5%
same,Population Healthy Nuclei (%),[4],81%
same,Population Hoechst High Intensity Objects (%),[4],10%
same,Population Mitochondria Different-Phenotype (%),[4],63%
same,Population Mitotic Cells (%),[4],48%
same,Population Normal (%),[4],89%
same,Population Pyknosed Nuclei (%),[4],13%
same,Total Cell Count,[4],310
same,Population Apoptotic (%),[5],30%
same,Population Fragmented Nuclei (%),[5],11%
same,Population Healthy Nuclei (%),[5],78%
same,Population Hoechst High Intensity Objects (%),[5],5%
same,Population Membrane Permeable-Phenotype (%),[5],0%
same,Population Mitochondria Different-Phenotype (%),[5],21%
same,Population Mitotic Cells (%),[5],70%
same,Population Normal (%),[5],94%
same,Population Pyknosed Nuclei (%),[5],10%
same,Population Tubulin-Different-Phenotype (%),[5],12%
same,Total Cell Count,[5],630
same,Population Apoptotic (%),[6],32%
same,Population Fragmented Nuclei (%),[6],9%
same,Population Healthy Nuclei (%),[6],82%
same,Population Hoechst High Intensity Objects (%),[6],6%
same,Population Mitochondria Different-Phenotype (%),[6],26%
same,Population Mitotic Cells (%),[6],67%
same,Population Normal (%),[6],93%
same,Population Pyknosed Nuclei (%),[6],8%
same,Total Cell Count,[6],429
same,Population Apoptotic (%),[7],20%
same,Population Fragmented Nuclei (%),[7],9%
same,Population Healthy Nuclei (%),[7],82%
same,Population Hoechst High Intensity Objects (%),[7],5%
same,Population Membrane Permeable-Phenotype (%),[7],0%
same,Population Mitochondria Different-Phenotype (%),[7],19%
same,Population Mitotic Cells (%),[7],79%
same,Population Normal (%),[7],94%
same,Population Pyknosed Nuclei (%),[7],7%
same,Population Tubulin-Different-Phenotype (%),[7],11%
same,Total Cell Count,[7],663
same,Population Apoptotic (%),[8],35%
same,Population Hoechst High Intensity Objects (%),[8],7%
same,Population Mitochondria Different-Phenotype (%),[8],30%
same,Population Mitotic Cells (%),[8],64%
same,Population Normal (%),[8],92%
same,Population Tubulin-Different-Phenotype (%),[8],13%
same,Total Cell Count,[8],420
same,Population Apoptotic (%),[9],18%
same,Population Fragmented Nuclei (%),[9],13%
same,Population Healthy Nuclei (%),[9],80%
same,Population Hoechst High Intensity Objects (%),[9],2%
same,Population Membrane Permeable-Phenotype (%),[9],1%
same,Population Mitochondria Different-Phenotype (%),[9],12%
same,Population Mitotic Cells (%),[9],81%
same,Population Normal (%),[9],97%
same,Population Pyknosed Nuclei (%),[9],5%
same,Population Tubulin-Different-Phenotype (%),[9],7%
same,Total Cell Count,[9],1024
same,Population Apoptotic (%),[10],19%
same,Population Fragmented Nuclei (%),[10],14%
same,Population Healthy Nuclei (%),[10],79%
same,Population Hoechst High Intensity Objects (%),[10],3%
same,Population Membrane Permeable-Phenotype (%),[10],0%
same,Population Mitochondria Different-Phenotype (%),[10],16%
same,Population Mitotic Cells (%),[10],80%
same,Population Normal (%),[10],96%
same,Population Pyknosed Nuclei (%),[10],6%
same,Population Tubulin-Different-Phenotype (%),[10],9%
same,Total Cell Count,[10],653
same,Population Apoptotic (%),[11],14%
same,Population Fragmented Nuclei (%),[11],14%
same,Population Healthy Nuclei (%),[11],81%
same,Population Hoechst High Intensity Objects (%),[11],1%
same,Population Membrane Permeable-Phenotype (%),[11],2%
same,Population Mitochondria Different-Phenotype (%),[11],8%
same,Population Mitotic Cells (%),[11],85%
same,Population Normal (%),[11],98%
same,Population Pyknosed Nuclei (%),[11],3%
same,Population Tubulin-Different-Phenotype (%),[11],8%
same,Total Cell Count,[11],1205
same,Population Apoptotic (%),[12],15%
same,Population Healthy Nuclei (%),[12],78%
same,Population Hoechst High Intensity Objects (%),[12],2%
same,Population Membrane Permeable-Phenotype (%),[12],0%
same,Population Mitochondria Different-Phenotype (%),[12],17%
same,Population Mitotic Cells (%),[12],84%
same,Population Normal (%),[12],97%
same,Population Pyknosed Nuclei (%),[12],7%
same,Total Cell Count,[12],623
